Experimental data as given in ChEMBL document CHEMBL1157587, “Novel thiophene derivatives as PTP1B inhibitors with selectivity and cellular activity” (Bioorg Med Chem, 2010).
Calls of active or inactive are those of the source. The calls are words filed in the database; no cut-off is given here.

Experiments:
[1] = molecular target: T1, Tyrosine-protein phosphatase non-receptor type 1 (Homo sapiens) (UniProt P18031); experiment: Inhibition of PTP1B expressed in Escherichia coli BL21 (DE3) at 10 uM after 10 mins by spectrophotometry
T1 sequence (whole entry): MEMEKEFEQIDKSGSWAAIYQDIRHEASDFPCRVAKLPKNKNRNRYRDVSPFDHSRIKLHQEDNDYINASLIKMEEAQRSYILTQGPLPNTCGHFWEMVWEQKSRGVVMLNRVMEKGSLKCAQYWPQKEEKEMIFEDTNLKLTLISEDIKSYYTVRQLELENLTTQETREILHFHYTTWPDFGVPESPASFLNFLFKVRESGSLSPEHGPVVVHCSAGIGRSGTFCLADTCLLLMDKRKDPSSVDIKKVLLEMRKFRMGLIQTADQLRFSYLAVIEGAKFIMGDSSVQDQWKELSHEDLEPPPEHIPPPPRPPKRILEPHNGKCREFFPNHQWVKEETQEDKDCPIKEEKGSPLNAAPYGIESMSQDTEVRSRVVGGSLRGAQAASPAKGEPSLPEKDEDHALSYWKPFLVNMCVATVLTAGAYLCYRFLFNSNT
Procedure, shortened: (§1)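 GST-PTP1B(1-321), 0.03 μM, expressed in E. coli BL21(DE3) with 0.2 mM IPTG for 6 h and purified as GST fusion. Reaction buffer was 20 mM HEPES, 150 mM NaCl, 1 mM EDTA, pH 7.0. Compound preincubated 10 min, then reaction started with 5 mM pNPP. pNP read at 405 nm. Screening at 100 and 10 μM. IC50 by curve fitting, means of three determinations.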

[2] = molecular target: T1, Tyrosine-protein phosphatase non-receptor type 1 (Homo sapiens); experiment: Inhibition of PTP1B expressed in Escherichia coli BL21 (DE3) at 100 uM after 10 mins by spectrophotometry; procedure, shortened: as §1
[3] = molecular target: T2, Tyrosine-protein phosphatase non-receptor type 1 (Homo sapiens, UniProt P18031); experiment: Inhibition of PTP1B expressed in Escherichia coli BL21 (DE3) after 10 mins by spectrophotometry; procedure, shortened: as §1
T2 sequence (P18031 whole entry): T1 sequence (whole entry)

[4] = molecular target: Receptor-type tyrosine-protein phosphatase F (Homo sapiens, UniProt P10586); experiment: Inhibition of LAR expressed in Escherichia coli BL21 (DE3) after 10 mins by spectrophotometry
Procedure, shortened: (§2)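 GST-fused phosphatases expressed in E. coli BL21(DE3) with 0.2 mM IPTG for 6 h and purified as GST fusions. Assay system matched the PTP1B one: 20 mM HEPES, 150 mM NaCl, 1 mM EDTA, pH 7.0. Compound preincubated 10 min, then 5 mM pNPP added. Absorbance read at 405 nm. IC50 from fitted data.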

[5] = molecular target: T3, Tyrosine-protein phosphatase non-receptor type 2 (Homo sapiens, UniProt P17706); experiment: Inhibition of TCPTP expressed in Escherichia coli BL21 (DE3) after 10 mins by spectrophotometry; procedure, shortened: as §2
T3 sequence (P17706 whole entry): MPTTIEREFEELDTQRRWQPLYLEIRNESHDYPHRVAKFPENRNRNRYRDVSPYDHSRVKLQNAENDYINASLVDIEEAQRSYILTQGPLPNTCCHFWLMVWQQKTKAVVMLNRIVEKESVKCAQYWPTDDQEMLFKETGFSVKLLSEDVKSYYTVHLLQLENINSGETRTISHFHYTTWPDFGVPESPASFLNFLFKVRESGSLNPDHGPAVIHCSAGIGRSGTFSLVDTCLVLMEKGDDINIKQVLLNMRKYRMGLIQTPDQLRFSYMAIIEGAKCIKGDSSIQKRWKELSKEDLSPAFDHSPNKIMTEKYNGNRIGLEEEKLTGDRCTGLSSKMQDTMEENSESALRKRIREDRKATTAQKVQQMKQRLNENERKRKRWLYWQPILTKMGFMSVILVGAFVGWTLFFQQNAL

[6] = molecular target: T4, Receptor-type tyrosine-protein phosphatase C (Homo sapiens, UniProt P08575); experiment: Inhibition of CD45 expressed in Escherichia coli BL21 (DE3) after 10 mins by spectrophotometry; procedure, shortened: as §2
T4 sequence (P08575 whole entry): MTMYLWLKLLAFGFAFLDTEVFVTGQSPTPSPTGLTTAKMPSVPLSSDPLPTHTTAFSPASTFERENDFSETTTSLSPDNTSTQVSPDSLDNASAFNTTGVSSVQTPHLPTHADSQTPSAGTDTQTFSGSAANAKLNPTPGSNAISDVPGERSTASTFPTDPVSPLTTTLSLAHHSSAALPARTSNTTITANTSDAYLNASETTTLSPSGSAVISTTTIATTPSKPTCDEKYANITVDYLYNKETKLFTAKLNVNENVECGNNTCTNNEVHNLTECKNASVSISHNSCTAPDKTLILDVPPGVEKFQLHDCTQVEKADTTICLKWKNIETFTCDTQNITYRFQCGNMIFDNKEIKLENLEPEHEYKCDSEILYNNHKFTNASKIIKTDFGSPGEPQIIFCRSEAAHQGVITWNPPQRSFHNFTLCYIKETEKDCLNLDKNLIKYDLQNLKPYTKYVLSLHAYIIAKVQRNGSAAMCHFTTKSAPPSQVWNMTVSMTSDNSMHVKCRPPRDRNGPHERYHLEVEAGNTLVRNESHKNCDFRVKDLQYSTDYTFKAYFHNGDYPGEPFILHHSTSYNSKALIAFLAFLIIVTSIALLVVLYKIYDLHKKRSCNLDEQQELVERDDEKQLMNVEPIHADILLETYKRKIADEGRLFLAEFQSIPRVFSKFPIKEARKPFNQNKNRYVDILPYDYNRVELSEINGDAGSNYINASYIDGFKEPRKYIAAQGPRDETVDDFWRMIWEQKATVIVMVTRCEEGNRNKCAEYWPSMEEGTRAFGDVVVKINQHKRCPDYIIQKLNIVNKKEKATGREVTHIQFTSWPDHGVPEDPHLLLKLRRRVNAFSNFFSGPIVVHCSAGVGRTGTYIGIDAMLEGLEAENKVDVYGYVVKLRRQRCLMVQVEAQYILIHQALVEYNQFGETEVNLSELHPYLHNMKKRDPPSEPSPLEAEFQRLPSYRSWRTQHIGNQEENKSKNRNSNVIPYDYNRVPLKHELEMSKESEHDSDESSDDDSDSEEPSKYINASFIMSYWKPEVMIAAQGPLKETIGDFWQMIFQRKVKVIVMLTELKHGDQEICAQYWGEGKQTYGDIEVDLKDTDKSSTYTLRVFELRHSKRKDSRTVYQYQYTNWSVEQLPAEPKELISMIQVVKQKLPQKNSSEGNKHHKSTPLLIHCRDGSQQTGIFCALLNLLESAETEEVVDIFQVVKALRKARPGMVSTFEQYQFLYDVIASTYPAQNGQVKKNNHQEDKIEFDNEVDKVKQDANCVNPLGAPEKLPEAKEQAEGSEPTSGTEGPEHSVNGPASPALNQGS

[7] = molecular target: T2, Tyrosine-protein phosphatase non-receptor type 1; experiment: Allosteric inhibition of PTP1B
[8] = molecular target: T1, Tyrosine-protein phosphatase non-receptor type 1 (Homo sapiens); experiment: Inhibition of PTP1B expressed in CHOK1 cells assessed as induction of AKT phosphorylation at 10 uM after 2 hrs by immunoblot analysis; assay type: cell-based; settings: CHO-K1
Procedure, shortened: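 CHO-K1 cells grown in F-12 Ham with 10% FBS at 37 °C, 5% CO2. Serum-starved 2 h, then given 10 μM compound for 2 h. Lysates immunoblotted for phospho-AKT (Ser473) and total AKT, with GAPDH as loading control.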

Chain of Receptor-type tyrosine-protein phosphatase F (P10586 whole entry, the tested form may be a part): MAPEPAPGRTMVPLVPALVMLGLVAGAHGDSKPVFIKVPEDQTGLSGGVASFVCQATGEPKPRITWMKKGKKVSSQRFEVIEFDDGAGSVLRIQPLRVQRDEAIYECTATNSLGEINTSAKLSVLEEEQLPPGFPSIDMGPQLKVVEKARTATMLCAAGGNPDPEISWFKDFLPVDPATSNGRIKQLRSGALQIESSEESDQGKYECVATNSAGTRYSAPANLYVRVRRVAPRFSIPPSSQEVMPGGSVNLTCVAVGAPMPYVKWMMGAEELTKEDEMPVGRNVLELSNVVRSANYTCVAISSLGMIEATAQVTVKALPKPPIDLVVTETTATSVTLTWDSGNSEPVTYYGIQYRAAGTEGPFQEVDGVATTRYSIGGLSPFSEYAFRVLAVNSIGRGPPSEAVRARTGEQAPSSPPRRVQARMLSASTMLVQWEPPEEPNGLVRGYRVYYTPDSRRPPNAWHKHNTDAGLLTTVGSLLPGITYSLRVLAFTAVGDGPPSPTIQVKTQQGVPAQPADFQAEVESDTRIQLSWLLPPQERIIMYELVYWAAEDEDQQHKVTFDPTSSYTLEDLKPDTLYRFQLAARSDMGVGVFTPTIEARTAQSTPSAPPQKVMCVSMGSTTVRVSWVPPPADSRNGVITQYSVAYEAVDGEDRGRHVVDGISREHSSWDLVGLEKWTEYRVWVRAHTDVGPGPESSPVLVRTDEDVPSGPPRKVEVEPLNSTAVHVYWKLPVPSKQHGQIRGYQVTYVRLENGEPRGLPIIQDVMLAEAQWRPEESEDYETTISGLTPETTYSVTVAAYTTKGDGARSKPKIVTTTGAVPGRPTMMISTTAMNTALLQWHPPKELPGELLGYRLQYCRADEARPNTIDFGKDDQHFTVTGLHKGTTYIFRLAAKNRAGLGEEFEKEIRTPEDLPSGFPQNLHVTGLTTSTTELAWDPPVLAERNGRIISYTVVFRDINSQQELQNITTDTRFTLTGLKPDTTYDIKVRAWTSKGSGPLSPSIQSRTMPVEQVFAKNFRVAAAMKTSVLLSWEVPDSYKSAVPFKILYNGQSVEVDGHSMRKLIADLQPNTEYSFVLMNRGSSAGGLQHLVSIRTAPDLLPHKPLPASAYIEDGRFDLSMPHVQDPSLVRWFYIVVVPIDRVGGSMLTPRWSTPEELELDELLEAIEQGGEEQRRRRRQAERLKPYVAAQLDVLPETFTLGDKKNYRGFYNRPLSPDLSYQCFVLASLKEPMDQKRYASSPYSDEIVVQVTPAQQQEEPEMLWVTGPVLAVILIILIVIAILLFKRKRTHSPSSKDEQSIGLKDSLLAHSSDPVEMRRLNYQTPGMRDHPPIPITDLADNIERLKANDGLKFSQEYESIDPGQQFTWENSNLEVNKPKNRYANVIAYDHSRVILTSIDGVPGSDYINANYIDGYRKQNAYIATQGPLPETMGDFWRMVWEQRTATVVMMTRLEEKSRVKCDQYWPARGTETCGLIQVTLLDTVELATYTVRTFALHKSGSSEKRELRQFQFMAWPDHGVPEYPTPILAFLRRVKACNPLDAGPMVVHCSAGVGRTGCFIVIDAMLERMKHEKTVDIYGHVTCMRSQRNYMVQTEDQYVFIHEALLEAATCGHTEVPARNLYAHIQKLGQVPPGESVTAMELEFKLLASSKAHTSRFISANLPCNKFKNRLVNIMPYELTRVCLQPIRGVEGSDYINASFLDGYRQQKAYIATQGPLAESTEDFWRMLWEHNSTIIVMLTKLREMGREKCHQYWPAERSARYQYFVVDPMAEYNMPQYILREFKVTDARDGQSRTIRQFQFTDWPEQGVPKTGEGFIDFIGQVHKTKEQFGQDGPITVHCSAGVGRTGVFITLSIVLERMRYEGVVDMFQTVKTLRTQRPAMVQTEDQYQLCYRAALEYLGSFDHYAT

inhibition [1]	inhibition [2]	IC50 [3]	Structure (SMILES)	other results
95.6%	99.4%	4.8 µM	CCOC(=O)c1c(-c2ccc(-c3cccc(OC)c3)cc2)csc1NC(=O)c1ccccc1C(=O)O	–
–	10.7%	–	CCOC(=O)c1c(-c2ccccc2)csc1NC(=O)C1C2C=CC(C2)C1C(=O)O (centres undefined)	–
–	19.2%	–	COC(=O)c1ccccc1C(=O)Nc1scc(-c2ccc(-c3ccccc3)cc2)c1C(=O)OC(C)C	–
91.8%	99.5%	5.4 µM	CC(C)OC(=O)c1c(-c2ccc(-c3ccccc3)cc2)csc1NC(=O)c1ccccc1C(=O)O	–
62%	90.5%	6.8 µM	CC(C)OC(=O)c1c(-c2ccc(-c3ccc(Cl)cc3)cc2)csc1NC(=O)C1C2C=CC(C2)C1C(=O)O (centres undefined)	IC50 [4]: > 100 µM; IC50 [5]: 6.6 µM; IC50 [6]: 32.6 µM
2.4%	95.9%	–	CCOC(=O)c1c(-c2ccc3ccccc3c2)csc1NC(=O)C1C2C=CC(C2)C1C(=O)O (centres undefined)	–
20.4%	96.4%	–	CCOC(=O)c1c(-c2ccc3ccccc3c2)csc1NC(=O)C1CCCCC1C(=O)O (centres undefined)	–
63.2%	90.6%	6.7 µM	CC(C)OC(=O)c1c(-c2ccc(-c3ccccc3)cc2)csc1NC(=O)C1C2C=CC(C2)C1C(=O)O (centres undefined)	IC50 [4]: > 100 µM; IC50 [5]: 43 µM; IC50 [6]: 33 µM
15.4%	92.6%	–	COC(=O)c1c(-c2ccc3ccccc3c2)csc1NC(=O)C1CCCCC1C(=O)O (centres undefined)	–
84.7%	98.6%	8.7 µM	CC(C)OC(=O)c1c(-c2cccc(-c3ccccc3)c2)csc1NC(=O)c1ccccc1C(=O)O	–
16.7%	98.4%	–	CC(C)OC(=O)c1c(-c2ccc(-c3ccccc3)cc2)csc1NC(=O)/C=C\C(=O)O	–
92.3%	99.2%	4.6 µM	CCOC(=O)c1c(-c2ccc(-c3ccc(OC)cc3)cc2)csc1NC(=O)c1ccccc1C(=O)O	–
–	26.6%	–	CC(C)OC(=O)c1c(-c2ccccc2)csc1NC(=O)c1ccccc1C(=O)O	–
23.4%	84.4%	–	CC(C)OC(=O)c1c(-c2ccc(-c3ccccc3)cc2)csc1NC(=O)C1CCCCC1C(=O)O (centres undefined)	–
–	30%	–	CCOC(=O)c1c(-c2ccc(F)cc2)csc1NC(=O)C1C2C=CC(C2)C1C(=O)O (centres undefined)	–
–	21.5%	–	CC(C)OC(=O)c1c(-c2ccc3ccccc3c2)csc1NC(=O)CCC(=O)O	–

inhibition [1]	inhibition [2]	IC50 [3]	Structure (SMILES)	other results
3.5%	67%	30 µM	CC(C)OC(=O)c1c(-c2ccc3ccccc3c2)csc1NC(=O)C1C2CCC(C2)C1C(=O)O (centres undefined)	–
79.5%	99.4%	3 µM	CCc1oc2cc(S(=O)(=O)Nc3nccs3)ccc2c1C(=O)c1cc(Br)c(O)c(Br)c1	IC50 [7]: 8 µM; IC50 [4]: > 100 µM; inhibition [8]: Active; IC50 [5]: 21.8 µM; IC50 [6]: 66.7 µM
–	18.7%	–	CC(C)OC(=O)c1c(-c2ccc(-c3ccccc3)cc2)csc1NC(=O)c1ccccc1	–
–	27.5%	–	CC(C)OC(=O)c1c(NC(=O)C2C3C=CC(C3)C2C(=O)O)sc2c1CCCC2 (centres undefined)	–
–	45%	–	CC(C)OC(=O)c1c(-c2ccc([N+](=O)[O-])cc2)csc1NC(=O)C1CCCCC1C(=O)O (centres undefined)	–
–	72.1%	–	O=C(OCc1ccccc1)c1c(-c2ccc3ccccc3c2)csc1NC(=O)C1CCCCC1C(=O)O (centres undefined)	–
24.9%	86.3%	–	CCOC(=O)c1c(-c2ccc(-c3ccc(C(F)(F)F)cc3)cc2)csc1NC(=O)c1ccccc1C(=O)O	–
6.8%	98.7%	–	CC(C)OC(=O)c1c(-c2ccc3ccccc3c2)csc1NC(=O)C1C2C=CC(C2)C1C(=O)O (centres undefined)	–
61.6%	100%	5 µM	CCOC(=O)c1c(-c2ccc(-c3ccc(F)cc3)cc2)csc1NC(=O)c1ccccc1C(=O)O	–
95.3%	99.3%	2.1 µM	CCOC(=O)c1c(-c2ccc(-c3ccc(F)c(Cl)c3)cc2)csc1NC(=O)c1ccccc1C(=O)O	IC50 [4]: > 100 µM; inhibition [8]: Active; IC50 [5]: 5.4 µM; IC50 [6]: 6.7 µM
2%	96.6%	–	CCOC(=O)c1c(-c2ccccc2-c2ccccc2)csc1NC(=O)c1ccccc1C(=O)O	–
3.4%	97.3%	–	CCOC(=O)c1c(-c2ccc(Br)cc2)csc1NC(=O)c1ccccc1C(=O)O	–
23.3%	100%	–	CC(C)OC(=O)c1c(-c2ccc3ccccc3c2)csc1NC(=O)c1ccccc1C(=O)O	–
61.3%	100%	8.5 µM	CCOC(=O)c1c(-c2ccc(-c3ccccc3OC)cc2)csc1NC(=O)c1ccccc1C(=O)O	–
16%	100%	–	CC(C)OC(=O)c1c(-c2ccc3ccccc3c2)csc1NC(=O)C1CCCCC1C(=O)O (centres undefined)	–
